Data on 1 compound can be found in ChEMBL document CHEMBL1156469 (2007).

In test [1] the test system is MC3T3-E1. Kind of test: Increase in osteocalcin levels in mouse MC3T3-E1 cells at 1 uM after 72 hrs by ELISA. The class given is functional, cell-based. Summed up: (§1)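 Cells treated with 1 μm for 72 h; osteocalcin or osteopontin in culture medium by sandwich ELISA, HRP-streptavidin/TMB, 450 nm; percent change versus untreated control.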
Background: In an ELISA, binding on a coated surface is turned into a signal by an enzyme label.

Test [2] relates to Osteoblast. As to the kind of experiment: Effect on procollagen 4 alpha 6 gene expression in rat primary osteoblast cells assessed as expression ratio of treated to untreated control by microarray analysis. The class given is functional. Summed up:
(§2)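 Resveratrol-treated and vehicle-treated primary osteoblasts were profiled on a mouse osteogenesis-focused cDNA array (GEArray Q series) built to track gene expression during osteogenic differentiation. Each gene's signal in treated cells was expressed as a ratio to untreated control.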

Test [3] deals with MC3T3-E1. Kind of test: Increase in osteopontin levels in mouse MC3T3-E1 cells at 1 uM after 72 hrs by ELISA. It is filed as functional, cell-based. An outline of the steps: as §1
The subject of test [4] is MG-63. Kind of test: Increase in osteocalcin mRNA levels in human MG63 cells at 1 uM after 72 hrs by RT-PCR. It is filed as functional, cell-based. Summed up:
(§3)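 Cells treated with 1 μm for 72 h; osteocalcin and osteopontin mRNA by RT-PCR, 30 cycles (95/52/72 °C, 1 min each), ethidium bromide–stained agarose gels; repeated at least twice from at least two cDNA preparations.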

The subject of test [5] is MC3T3-E1. As to the kind of experiment: Inhibition of etoposide-induced apoptosis in mouse MC3T3-E1 cells after 24 hrs by flow cytometry. It is filed as functional, cell-based. Summed up:
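Cells washed in PBS, held 30 min in 0.5% Triton X-100/PBS/0.05% RNase A, then propidium iodide (50 μg/ml) added and kept on ice 15–30 min. Apoptosis is the hypodiploid fraction below the G0/G1 peak, by flow cytometry. Run in triplicate and repeated on three occasions.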
In general terms: In flow cytometry, cells or beads pass a laser one at a time.

Test [6] concerns MC3T3-E1. As to the kind of experiment: Reversal of increase in ER.DNA complex in mouse MC3T3-E1 cells expressing small interfering RNA for FOXA1 protein at 1 uM by RT-PCR. The class given is functional, cell-based.
The subject of test [7] is MC3T3-E1. As to the kind of experiment: Reversal of induction in nuclear translocation of ERalpha in mouse MC3T3-E1 cells at 1 uM in presence of PP2. It is filed as functional, cell-based. Summed up: (§4)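 Src phosphorylation, ERα nuclear translocation and BMP-2 protein analysed by Western blot with ECL detection. Three independent experiments.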
Test [8] deals with MC3T3-E1. As to the kind of experiment: Reversal of induction in ER.DNA complex in mouse MC3T3-E1 cells at 1 uM by RT-PCR in presence of tamoxifen. It is filed as functional, cell-based. An outline of the steps:
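BMP-2 promoter quantified by real-time PCR (45 cycles, 61 °C anneal), reported as IP-to-input Ct ratio. DN-Src by 3 μg vector, PP2 at 10 μM; ICI182780 and tamoxifen at indicated concentrations.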

Test [9] has as its system MG-63. As to the kind of experiment: Increase in osteopontin mRNA levels in human MG63 cells at 1 uM after 72 hrs by RT-PCR. The class given is functional, cell-based. An outline of the steps: as §3
Test [10] deals with MC3T3-E1. Kind of test: Increase in BMP2 expression in mouse MC3T3-E1 cells expressing pBMP2delta1 mutant at 1 uM after 4 hrs by luciferase method relative to control. The class given is functional, cell-based. Summed up:
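MC3T3-E1 cells transfected with BMP-2 promoter–luciferase constructs (full promoter or deletions), treated with 1 μm or vehicle for 4 h; Dual-Luciferase assay; means ± S.D.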

Test [11] is described as follows: Effect on colony stimulating factor 2 gene expression in rat primary osteoblast cells assessed as expression ratio of treated to untreated control by microarray analysis. The class given is functional.
The subject of test [12] is MC3T3-E1. Kind of test: Inhibition of antiapoptotic activity in mouse MC3T3-E1 cells at 1 uM after 48 hrs in presence of BMP2-specific neutralizing antibody. The class given is functional, cell-based.
Test [13] deals with MDA-MB-231. As to the kind of experiment: Decrease in Akt activation in human MDA-MB-231 cells expressing FOXO3a-specific small interfering RNA xenografted in nude mice at 10 mg/kg for 2 days. Set-up: dose 10 mg/kg. It is filed as functional, organism-based. Summed up: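 MDA-MB-231 cells were cotransfected with FOXO3a siRNA (pSuper) and pcDNA3 at a 10:1 ratio. Stable pools were selected in 800 μg/ml G418 for 4 weeks, and control siRNA pools were made the same way. […] Akt phosphorylation was then assessed in the primary tumors.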
A general note: A xenograft is tissue or cells of one species grown in another, often human tumour cells in immunodeficient mice.

Test [14] relates to Osteoblast. As to the kind of experiment: Effect on insulin-like growth factor 1 gene expression in rat primary osteoblast cells assessed as expression ratio of treated to untreated control by microarray analysis. The class given is functional. Summed up:
as §2

In the next test the test system is T47D. Kind of test: Antiproliferative activity against human T47D cells at 1 uM by flow cytometry. The class given is functional, cell-based. An outline of the steps:
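Proliferation was measured by DNA flow cytometry. Incubations were run in triplicate across three separate experiments, and values are means ± S.D.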

In test [15] the test system is MDA-MB-231. Kind of test: Induction of FOXO3a nuclear accumulation in human MDA-MB-231 cells FOXO3a-specific small interfering RNA xenografted in nude mice at 10 mg/kg for 2 days. It is filed as functional, organism-based. Set-up: dose 10 mg/kg.
In test [16] the target is T1, Estrogen receptor (Mus musculus) (UniProt P19785).
T1 sequence (whole entry): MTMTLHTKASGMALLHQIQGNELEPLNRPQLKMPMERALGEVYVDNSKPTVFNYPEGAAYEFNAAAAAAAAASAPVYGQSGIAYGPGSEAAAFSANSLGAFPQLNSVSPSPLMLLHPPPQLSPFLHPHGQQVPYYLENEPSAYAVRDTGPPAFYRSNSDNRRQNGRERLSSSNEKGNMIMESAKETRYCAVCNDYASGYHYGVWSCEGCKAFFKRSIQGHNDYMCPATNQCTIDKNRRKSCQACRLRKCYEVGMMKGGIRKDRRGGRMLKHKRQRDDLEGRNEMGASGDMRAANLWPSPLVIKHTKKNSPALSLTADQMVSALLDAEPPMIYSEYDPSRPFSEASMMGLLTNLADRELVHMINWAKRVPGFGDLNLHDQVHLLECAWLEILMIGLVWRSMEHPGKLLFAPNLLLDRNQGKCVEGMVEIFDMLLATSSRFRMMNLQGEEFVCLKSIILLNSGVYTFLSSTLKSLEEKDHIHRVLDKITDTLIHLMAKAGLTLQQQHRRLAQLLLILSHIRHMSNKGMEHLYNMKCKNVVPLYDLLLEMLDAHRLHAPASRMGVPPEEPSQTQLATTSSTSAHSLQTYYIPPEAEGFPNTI
As to the kind of experiment: Reversal of increase in DNA-binding activity of ERalpha in nuclear extracts of mouse MC3T3-E1 cells by electrophoretic mobility shift assays in presence of ICI-182780. It is filed as cell-based. Summed up:
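Nuclear extracts of MC3T3-E1 cells. ER-binding probe [α-32P]dCTP end-labeled, 20-min binding at room temperature, 5-fold unlabeled competitor where used. Complexes resolved on 5% nondenaturing PAGE in Tris-borate-EDTA pH 8.3, then autoradiography.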

Test [17] deals with Proto-oncogene tyrosine-protein kinase Src (Mus musculus) (UniProt P05480). As to the kind of experiment: Reversal of increase in Src kinase phosphorylation in mouse MC3T3-E1 cells at 1 uM in presence of PP2. It is filed as cell-based. An outline of the steps:
as §4

The target in test [18] is T1, Estrogen receptor (Mus musculus). As to the kind of experiment: Increase in DNA-binding activity of ERalpha in nuclear extracts of mouse MC3T3-E1 cells by electrophoretic mobility shift assays. The class given is cell-based. An outline of the steps: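 MC3T3-E1 nuclear extracts incubated with 32P end-labeled ERα probe for 20 min at room temperature in 20 μl; 5-fold unlabeled competitor for specificity; 5% nondenaturing PAGE in Tris-borate-EDTA pH 8.3, autoradiography at –70 °C.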

Test [19] concerns Osteoblast. Kind of test: Effect on procollagen 3 alpha 1 gene expression in rat primary osteoblast cells assessed as expression ratio of treated to untreated control by microarray analysis. It is filed as functional. An outline of the steps: as §2
Test [20] in a line: Reversal of induction in BMP2 expression in mouse MC3T3-E1 cells at 1 uM by Western blot in presence of PP2. It is filed as functional, cell-based. An outline of the steps:
as §4

Activity calls are given as the source filed them. The calls are words filed in the database; no cut-off is given here.

Proto-oncogene tyrosine-protein kinase Src (Mus musculus), sequence (P05480 2-535 limits assumed): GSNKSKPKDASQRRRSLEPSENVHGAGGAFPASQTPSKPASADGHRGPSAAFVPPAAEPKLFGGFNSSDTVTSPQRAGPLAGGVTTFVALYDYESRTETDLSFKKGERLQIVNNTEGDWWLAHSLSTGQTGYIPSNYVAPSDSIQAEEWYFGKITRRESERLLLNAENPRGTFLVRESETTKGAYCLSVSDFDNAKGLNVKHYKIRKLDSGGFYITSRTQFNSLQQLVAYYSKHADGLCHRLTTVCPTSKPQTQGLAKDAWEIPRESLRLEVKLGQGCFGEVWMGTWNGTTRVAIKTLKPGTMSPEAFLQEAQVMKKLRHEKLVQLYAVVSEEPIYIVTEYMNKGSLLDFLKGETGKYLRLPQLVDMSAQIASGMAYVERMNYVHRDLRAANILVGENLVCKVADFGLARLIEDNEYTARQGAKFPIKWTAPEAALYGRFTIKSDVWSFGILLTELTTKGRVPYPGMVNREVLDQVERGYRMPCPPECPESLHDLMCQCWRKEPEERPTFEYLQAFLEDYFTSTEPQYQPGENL

Consider `Oc1ccc(/C=C/c2cc(O)cc(O)c2)cc1` [RESVERATROL], for which the result in the test with MC3T3-E1 [1], with MC3T3-E1 [3], in the test with MG-63 [4], with MC3T3-E1 [5], with MC3T3-E1 [6] and with MC3T3-E1 [7] was Active. In addition, the result in the test with MG-63 [9], in the test with MC3T3-E1 [10], in the test on MC3T3-E1 [12], in the test with MDA-MB-231 [13], with T47D and in the test with MDA-MB-231 [15] was Active. The result in [16], in test [17], in test [18] and in test [20] was Active. For the same compound, the Ratio was found to be 3.689 with Osteoblast [2], 0.35 in test [11], 4.54 with Osteoblast [14] and 4.41 in the test with Osteoblast [19]. In addition, the Activity result in the test on MC3T3-E1 [8] is “Dose-dependent effect”.
